Data as given in ChEMBL document CHEMBL1144859, “Synthesis and evaluation of homodimeric GnRHR antagonists having a rigid bis-propargylated benzene core” (Bioorg Med Chem, 2008).

Key:
[1] = target: T1, Gonadotropin-releasing hormone receptor (Homo sapiens, UniProt P30968); experiment: Displacement of [125I]triptorelin from human GnRHR expressed in CHO cells; assay type: cell-based
T1 sequence (P30968 whole entry): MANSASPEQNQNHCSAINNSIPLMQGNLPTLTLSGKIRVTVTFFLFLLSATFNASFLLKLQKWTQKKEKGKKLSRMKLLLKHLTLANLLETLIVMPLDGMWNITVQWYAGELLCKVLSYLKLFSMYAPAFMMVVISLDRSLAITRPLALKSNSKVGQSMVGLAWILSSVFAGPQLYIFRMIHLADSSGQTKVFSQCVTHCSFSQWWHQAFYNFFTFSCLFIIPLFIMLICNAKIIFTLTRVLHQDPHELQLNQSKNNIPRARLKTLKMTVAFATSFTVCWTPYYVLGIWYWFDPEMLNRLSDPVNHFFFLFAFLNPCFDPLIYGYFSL
In short: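 Membranes from CHO cells stably expressing human GnRHR (20 μg protein) in 50 mM Tris-HCl pH 7.4, 2 mM MgCl2, 0.1% BSA, with 30,000 cpm [125I]triptorelin and five competitor concentrations, 45 min at 22 °C. Nonspecific binding was set with 1 μM ganirelix. Samples were filtered on PEI-soaked GF/B and counted by gamma counter.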

[2] = target: T2, Gonadotropin-releasing hormone receptor (Homo sapiens) (UniProt P30968); experiment: Antagonist activity at human recombinant GnRHR expressed in CHOK1 cells assessed as reduction in luminescence signal at 10 uM by luciferase reporter gene assay; assay type: functional, cell-based; conditions: CHO-K1
T2 sequence (whole entry): T1 sequence (P30968 whole entry)
In short: (§1)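 CHO-K1 cells stably expressing human GnRHR plus NFAT-luciferase reporter, grown in DMEM/10% FBS with geneticin, harvested and suspended in DMEM with insulin, apo-transferrin and 3% DMSO (7500 cells/well). Compounds (10 μM to 0.3 nM final, half-log) preincubated 30 min, then GnRH 3 nM final (EC80) for 4 h; luciferase substrate added, 1 h at room temperature in the dark; luminescence read.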

[3] = target: T1, Gonadotropin-releasing hormone receptor; experiment: Antagonist activity at human recombinant GnRHR expressed in CHOK1 cells assessed as reduction in luminescence signal by luciferase reporter gene assay; assay type: functional, cell-based, CHO-K1; in short: as §1
[4] = target: T2, Gonadotropin-releasing hormone receptor (Homo sapiens); experiment: Antagonist activity at human recombinant GnRHR expressed in CHOK1 cells assessed as reduction in luminescence signal at 3 uM by luciferase reporter gene assay; assay type: functional, cell-based; conditions: CHO-K1; in short: as §1
[5] = Cytotoxicity against human GnRHR expressing CHO cells assessed as cell viability at 10 uM after 4 hrs; assay type: cell-based, Cricetulus griseus; conditions: chinese hamster, read-out: Activity
In short: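 CHO cells with human GnRHR and luciferase reporter, plated in assay medium with or without 10 μM compound, 4 h at 37 °C. Cells were then trypsinised and suspended in PBS, mixed 1:1 with 0.8% trypan blue, and live cells were counted by hemocytometer.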

Row | SMILES | Ki [1] [nM] | Efficacy [2] [%] | IC50 [3] [nM] | Efficacy [4] [%] | viability at 4 h, 10 µM [5] [%]
1 | CCNC(=O)Nc1ccc(-c2nc3n(Cc4c(F)cccc4F)cc(C(=O)OCC)c(=O)n3c2CN(CC(=O)N2CCC[C@H]2C(=O)NCC#Cc2ccc(C#CCNC(=O)[C@@H]3CCCN3C(=O)CN(Cc3ccccc3)Cc3c(-c4ccc(NC(=O)NCC)cc4)nc4n(Cc5c(F)cccc5F)cc(C(=O)OCC)c(=O)n34)cc2)Cc2ccccc2)cc1 | 740 | 65 |  | 46 | 
2 | CCNC(=O)Nc1ccc(-c2nc3n(Cc4c(F)cccc4F)cc(C(=O)OCC)c(=O)n3c2CN(CC(=O)N[C@H](C(=O)NCC#Cc2cccc(C#CCNC(=O)[C@@H](NC(=O)CN(Cc3ccccc3)Cc3c(-c4ccc(NC(=O)NCC)cc4)nc4n(Cc5c(F)cccc5F)cc(C(=O)OCC)c(=O)n34)C(C)C)c2)C(C)C)Cc2ccccc2)cc1 | 2200 | 43 |  | 28 | 
3 | CCNC(=O)Nc1ccc(-c2nc3n(Cc4c(F)cccc4F)cc(C(=O)OCC)c(=O)n3c2CN(CC(=O)NCCCCCC(=O)NCC#Cc2cccc(C#CCNC(=O)CCCCCNC(=O)CN(Cc3ccccc3)Cc3c(-c4ccc(NC(=O)NCC)cc4)nc4n(Cc5c(F)cccc5F)cc(C(=O)OCC)c(=O)n34)c2)Cc2ccccc2)cc1 | 930 | 58 |  | 44 | 
4 | CCNC(=O)Nc1ccc(-c2nc3n(Cc4c(F)cccc4F)cc(C(=O)OCC)c(=O)n3c2CN(CC(=O)NCC(=O)NCC#Cc2ccccc2)Cc2ccccc2)cc1 | 170 | 95 | 460 | 92 | 
5 | CCNC(=O)Nc1ccc(-c2nc3n(Cc4c(F)cccc4F)cc(C(=O)OCC)c(=O)n3c2CN(CC(=O)N[C@@H](C)C(=O)NCC#Cc2ccc(C#CCNC(=O)[C@H](C)NC(=O)CN(Cc3ccccc3)Cc3c(-c4ccc(NC(=O)NCC)cc4)nc4n(Cc5c(F)cccc5F)cc(C(=O)OCC)c(=O)n34)cc2)Cc2ccccc2)cc1 | 480 | 52 |  | 42 | 
6 | CCNC(=O)Nc1ccc(-c2nc3n(Cc4c(F)cccc4F)cc(C(=O)OCC)c(=O)n3c2CN(CC(=O)NCC(=O)NCC#Cc2cccc(C#CCNC(=O)CNC(=O)CN(Cc3ccccc3)Cc3c(-c4ccc(NC(=O)NCC)cc4)nc4n(Cc5c(F)cccc5F)cc(C(=O)OCC)c(=O)n34)c2)Cc2ccccc2)cc1 | 1100 | 9 |  | 20 | 
7 | CCNC(=O)Nc1ccc(-c2nc3n(Cc4c(F)cccc4F)cc(C(=O)OCC)c(=O)n3c2CN(CC(=O)N2CCC(C(=O)NCC#Cc3ccc(C#CCNC(=O)C4CCN(C(=O)CN(Cc5ccccc5)Cc5c(-c6ccc(NC(=O)NCC)cc6)nc6n(Cc7c(F)cccc7F)cc(C(=O)OCC)c(=O)n56)CC4)cc3)CC2)Cc2ccccc2)cc1 | 510 | 48 |  | 35 | 
8 | CCNC(=O)Nc1ccc(-c2nc3n(Cc4c(F)cccc4F)cc(C(=O)OCC)c(=O)n3c2CN(CC(=O)N2CCC[C@H]2C(=O)NCC#Cc2cccc(C#CCNC(=O)[C@@H]3CCCN3C(=O)CN(Cc3ccccc3)Cc3c(-c4ccc(NC(=O)NCC)cc4)nc4n(Cc5c(F)cccc5F)cc(C(=O)OCC)c(=O)n34)c2)Cc2ccccc2)cc1 | 930 | 67 |  | 31 | 
9 | CCNC(=O)Nc1ccc(-c2nc3n(Cc4c(F)cccc4F)cc(C(=O)OCC)c(=O)n3c2CN(CC(=O)N2CCC(C(=O)NCC#Cc3ccccc3)CC2)Cc2ccccc2)cc1 | 140 | 82 | 460 | 83 | 
10 | CCNC(=O)Nc1ccc(-c2nc3n(Cc4c(F)cccc4F)cc(C(=O)OCC)c(=O)n3c2CN(CC(=O)NCCCC(=O)NCC#Cc2ccc(C#CCNC(=O)CCCNC(=O)CN(Cc3ccccc3)Cc3c(-c4ccc(NC(=O)NCC)cc4)nc4n(Cc5c(F)cccc5F)cc(C(=O)OCC)c(=O)n34)cc2)Cc2ccccc2)cc1 | 600 | 85 |  | 68 | 95
11 | CCNC(=O)Nc1ccc(-c2nc3n(Cc4c(F)cccc4F)cc(C(=O)OCC)c(=O)n3c2CN(CC(=O)N2CCC(C(=O)NCC#Cc3cccc(C#CCNC(=O)C4CCN(C(=O)CN(Cc5ccccc5)Cc5c(-c6ccc(NC(=O)NCC)cc6)nc6n(Cc7c(F)cccc7F)cc(C(=O)OCC)c(=O)n56)CC4)c3)CC2)Cc2ccccc2)cc1 | 400 | 86 |  | 68 | 
12 | CCNC(=O)Nc1ccc(-c2nc3n(Cc4c(F)cccc4F)cc(C(=O)OCC)c(=O)n3c2CN(CC(=O)N[C@@H](C)C(=O)NCC#Cc2cccc(C#CCNC(=O)[C@H](C)NC(=O)CN(Cc3ccccc3)Cc3c(-c4ccc(NC(=O)NCC)cc4)nc4n(Cc5c(F)cccc5F)cc(C(=O)OCC)c(=O)n34)c2)Cc2ccccc2)cc1 | 5300 | 14 |  | 18 | 
13 | CCNC(=O)Nc1ccc(-c2nc3n(Cc4c(F)cccc4F)cc(C(=O)OCC)c(=O)n3c2CN(CC(=O)NCCCC(=O)NCC#Cc2ccccc2)Cc2ccccc2)cc1 | 580 | 96 | 680 | 97 | 95
14 | CCNC(=O)Nc1ccc(-c2nc3n(Cc4c(F)cccc4F)cc(C(=O)OCC)c(=O)n3c2CN(CC(=O)N2CCC[C@H]2C(=O)NCC#Cc2ccccc2)Cc2ccccc2)cc1 | 260 | 89 | 560 | 87 | 
15 | CCNC(=O)Nc1ccc(-c2nc3n(Cc4c(F)cccc4F)cc(C(=O)OCC)c(=O)n3c2CN(CC(=O)NCC(=O)NCC#Cc2ccc(C#CCNC(=O)CNC(=O)CN(Cc3ccccc3)Cc3c(-c4ccc(NC(=O)NCC)cc4)nc4n(Cc5c(F)cccc5F)cc(C(=O)OCC)c(=O)n34)cc2)Cc2ccccc2)cc1 | 530 | 59 |  | 34 | 

More lines, main results first:

Row | Ki [1] [nM] | Efficacy [2] [%] | IC50 [3] [nM] | Efficacy [4] [%] | SMILES | viability at 4 h, 10 µM [5] [%]
16 | 1600 | 61 | 1100 | 63 | CCNC(=O)Nc1ccc(-c2nc3n(Cc4c(F)cccc4F)cc(C(=O)OCC)c(=O)n3c2CN(CC(=O)N[C@@H](C)C(=O)NCC#Cc2ccccc2)Cc2ccccc2)cc1 | 
17 | 620 | 67 |  | 54 | CCNC(=O)Nc1ccc(-c2nc3n(Cc4c(F)cccc4F)cc(C(=O)OCC)c(=O)n3c2CN(CC(=O)NCCCCCC(=O)NCC#Cc2ccc(C#CCNC(=O)CCCCCNC(=O)CN(Cc3ccccc3)Cc3c(-c4ccc(NC(=O)NCC)cc4)nc4n(Cc5c(F)cccc5F)cc(C(=O)OCC)c(=O)n34)cc2)Cc2ccccc2)cc1 | 
18 | 820 | 57 |  | 40 | CCNC(=O)Nc1ccc(-c2nc3n(Cc4c(F)cccc4F)cc(C(=O)OCC)c(=O)n3c2CN(CC(=O)NCCCC(=O)NCC#Cc2cccc(C#CCNC(=O)CCCNC(=O)CN(Cc3ccccc3)Cc3c(-c4ccc(NC(=O)NCC)cc4)nc4n(Cc5c(F)cccc5F)cc(C(=O)OCC)c(=O)n34)c2)Cc2ccccc2)cc1 | 
19 | 380 | 99 | 440 | 97 | CCNC(=O)Nc1ccc(-c2nc3n(Cc4c(F)cccc4F)cc(C(=O)OCC)c(=O)n3c2CN(CC(=O)NCCCCCC(=O)NCC#Cc2ccccc2)Cc2ccccc2)cc1 | 
20 | 720 | 34 |  | 31 | CCNC(=O)Nc1ccc(-c2nc3n(Cc4c(F)cccc4F)cc(C(=O)OCC)c(=O)n3c2CN(CC(=O)N[C@H](C(=O)NCC#Cc2ccc(C#CCNC(=O)[C@@H](NC(=O)CN(Cc3ccccc3)Cc3c(-c4ccc(NC(=O)NCC)cc4)nc4n(Cc5c(F)cccc5F)cc(C(=O)OCC)c(=O)n34)C(C)C)cc2)C(C)C)Cc2ccccc2)cc1 | 
21 | 770 | 60 | 520 | 64 | CCNC(=O)Nc1ccc(-c2nc3n(Cc4c(F)cccc4F)cc(C(=O)OCC)c(=O)n3c2CN(CC(=O)N[C@H](C(=O)NCC#Cc2ccccc2)C(C)C)Cc2ccccc2)cc1 | 
